ChEMBL document CHEMBL1124174, “Substituted benzamides. 1. Potential nondopaminergic antagonists of chemotherapy-induced nausea and emesis” (J Med Chem, 1988)
pIC50: −log10 of the molar value.

Columns and labels:
D(2) dopamine receptor = D(2) dopamine receptor (Rattus norvegicus, UniProt P61169); test: In vitro antagonistic activity against Dopamine receptor D2 was evaluated for the inhibition of [3H]spiperone binding
Procedure, shortened: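 Rat striatal membranes were prepared by differential centrifugation in 50 mM Tris pH 7.4 at 4 °C. Membrane protein (10 mg) was incubated 15 min at 37 °C with 0.1 nM [3H]spiperone and varying competitor concentrations. Buffer: 50 mM Tris HCl pH 7.5, 0.1% ascorbic acid, pargyline, 120 mM NaCl, 5 mM KCl, 2 mM CaCl2, 1 mM MgCl2. (+)-Butaclamol defined nonspecific binding. Bound ligand was collected by filtration and scintillation counted. IC50 by log-logit regression.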

[1] = molecular target: D(2) dopamine receptor (Rattus norvegicus) (UniProt P61169); test: In vivo antagonism activity against D2 receptor was measured as stereotypy in rat when administered subcutaneously; assay type: functional, organism-based
Procedure, shortened: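 Male Long Evans rats (275 g) were dosed sc in dilute aqueous HCl (pH 4.5-5.5) 30 min before apomorphine (1 mg/kg sc).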

Mustela putorius furo [2] = test: In vivo antagonism of cisplatin-induced emesis in ferret measured as emetic episodes, twice the dose of 1 mg/kg and in 3 ferrets; assay type: functional
Procedure, shortened: (§1)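 Nonfasted castrated male Fitch ferrets (1–1.5 kg) had jugular catheters implanted ≥48 h earlier under anesthesia. Compounds or saline were given iv twice, 5 min before and 90 min after cisplatin (12 mg/kg iv; 12 mg/mL in warm 0.9% saline). Emesis was observed up to 4 h; events within 1 min counted as one episode. Results were given as mean emetic episodes and % protection versus a pooled historical/concurrent control. t test versus saline.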

[3] = molecular target: D(2) dopamine receptor (Canis lupus familiaris) (UniProt Q9GJU1); test: In vivo antagonism activity against dopamine D2 receptor was measured as emesis in dog when administered subcutaneously; assay type: functional, organism-based
Canis familiaris [4] = test: In vivo antagonism of cisplatin-induced emesis in dog measured as percentage protection for twice the dose of 1 mg/kg in 2 dogs; assay type: functional, Canis lupus familiaris
Procedure, shortened: (§2)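 Nonfasted mature male or female beagles were dosed sc twice, 30 min before and 120 min after cisplatin (3 mg/kg iv; 3 mg/mL in warm 0.9% saline, used immediately). Emesis was observed up to 5 h; events within 2 min counted as one episode. Results were given as mean emetic episodes and % protection versus a dynamic control (historical and concurrent saline means pooled). t test versus saline.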

Mustela putorius furo [5] = test: In vivo antagonism of cisplatin-induced emesis in ferret measured as percentage protection for twice the dose of 1 mg/kg and in 3 ferrets; assay type: functional; procedure, shortened: as §1
[6] = molecular target: D(2) dopamine receptor (Rattus norvegicus) (UniProt P61169); test: In vivo antagonistic activity against dopamine D2 receptor was measured as catalepsy in rat when administered subcutaneously; assay type: functional, organism-based
Procedure, shortened: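 Male Long Evans rats (275 g) received graded sc doses in dilute aqueous HCl (pH 4.5-5.5). They were observed 180 min for catalepsy, scored when the animal stayed stationary ≥15 s on a four-cork template.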

Canis familiaris [7] = test: In vivo antagonism of cisplatin-induced emesis in dog measured as percentage protection for twice the dose of 0.3 mg/kg in 2 dogs; assay type: functional, Canis lupus familiaris; procedure, shortened: as §2
Canis familiaris [8] = test: In vivo antagonism of cisplatin-induced emesis in dog measured as emetic episodes, twice the dose of 0.3 mg/kg in 2 dogs; assay type: functional, Canis lupus familiaris; procedure, shortened: as §2
Mustela putorius furo [9] = test: In vivo antagonism of cisplatin-induced emesis in ferret measured as percentage protection for twice the dose of 3 mg/kg and in 3 ferrets; assay type: functional; procedure, shortened: as §1
Canis familiaris [10] = test: In vivo antagonism of cisplatin-induced emesis in dog measured as emetic episodes, twice the dose of 1 mg/kg in 2 dogs; assay type: functional, Canis lupus familiaris; procedure, shortened: as §2
Mustela putorius furo [11] = test: In vivo antagonism of cisplatin-induced emesis in ferret measured as emetic episodes, twice the dose of 3 mg/kg and in 3 ferrets; assay type: functional; procedure, shortened: as §1
Mustela putorius furo [12] = test: In vivo antagonism of cisplatin-induced emesis in ferret measured as percentage protection for twice the dose of 0.3 mg/kg and in 3 ferrets; assay type: functional; procedure, shortened: as §1
Mustela putorius furo [13] = test: In vivo antagonism of cisplatin-induced emesis in ferret measured as emetic episodes, twice the dose of 0.3 mg/kg and in 3 ferrets; assay type: functional; procedure, shortened: as §1

Sequence of D(2) dopamine receptor (Rattus norvegicus) (P61169 whole entry): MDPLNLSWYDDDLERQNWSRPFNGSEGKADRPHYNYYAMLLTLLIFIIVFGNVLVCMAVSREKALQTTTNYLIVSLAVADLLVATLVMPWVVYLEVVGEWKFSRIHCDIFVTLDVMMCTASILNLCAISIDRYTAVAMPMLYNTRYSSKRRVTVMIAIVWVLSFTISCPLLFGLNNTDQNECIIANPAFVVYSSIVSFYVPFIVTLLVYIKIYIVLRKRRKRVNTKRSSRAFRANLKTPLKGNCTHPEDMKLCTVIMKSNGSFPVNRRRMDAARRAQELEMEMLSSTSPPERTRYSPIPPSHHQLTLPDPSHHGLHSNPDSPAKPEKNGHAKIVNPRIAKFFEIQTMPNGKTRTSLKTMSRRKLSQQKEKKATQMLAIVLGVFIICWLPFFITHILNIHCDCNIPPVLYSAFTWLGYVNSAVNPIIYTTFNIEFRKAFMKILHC
Sequence of D(2) dopamine receptor (P61169 whole entry): as above
Sequence of D(2) dopamine receptor (Canis lupus familiaris) (Q9GJU1 whole entry): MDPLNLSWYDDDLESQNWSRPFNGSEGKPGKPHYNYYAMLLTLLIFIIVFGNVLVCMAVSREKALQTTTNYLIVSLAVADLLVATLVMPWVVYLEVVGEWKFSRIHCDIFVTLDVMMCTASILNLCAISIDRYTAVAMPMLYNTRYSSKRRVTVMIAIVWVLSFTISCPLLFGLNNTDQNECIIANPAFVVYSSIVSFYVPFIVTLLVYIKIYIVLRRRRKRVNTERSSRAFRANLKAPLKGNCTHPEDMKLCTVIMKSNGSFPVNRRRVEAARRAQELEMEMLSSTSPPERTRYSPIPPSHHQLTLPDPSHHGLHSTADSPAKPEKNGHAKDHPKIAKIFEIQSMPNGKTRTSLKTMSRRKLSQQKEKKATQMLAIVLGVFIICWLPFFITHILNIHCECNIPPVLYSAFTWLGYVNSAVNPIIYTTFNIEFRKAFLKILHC

| SMILES | pIC50 (D(2) dopamine receptor) | ED50 [1] [mg/kg] | Emetic episodes (Mustela putorius furo [2]) | ED50 [3] [mg/kg] | Protection (Canis familiaris [4]) [%] | Protection (Mustela putorius furo [5]) [%] | ED50 [6] [mg/kg] | Protection (Canis familiaris [7]) [%] | Emetic episodes (Canis familiaris [8]) | Emetic episodes (Canis familiaris [10]) | Protection (Mustela putorius furo [9]) [%] | Emetic episodes (Mustela putorius furo [11]) | also measured |
| --- | --- | --- | --- | --- | --- | --- | --- | --- | --- | --- | --- | --- | --- |
| CCN(CC)CCNC(=O)c1cc(Cl)c(N)cc1OC1CCCC1=O (stereo not drawn) | < 6.00 | > 40 | 5.7 | > 3 | 87 | 21 | > 40 |  |  |  |  |  |  |
| CCN(CC)CCNC(=O)c1cc(Cl)c(N)cc1OCC(=O)C(C)C | < 6.00 | > 40 | 4 | > 3 |  | 44 | > 40 | 44 | 3 |  |  |  |  |
| CCN(CC)CCNC(=O)c1cc(Cl)c(N)cc1OC(C)C(C)O (stereo in doubt; 8h) | < 6.00 |  |  |  | 75 |  |  |  |  | 3 |  |  | Protection (Mustela putorius furo [9]; 3 mg/kg): 95%; Emetic episodes (Mustela putorius furo [11]; 3 mg/kg): 0.3; Protection (Mustela putorius furo [12]; 0.3 mg/kg): 37%; Protection (Canis familiaris [7]; 0.3 mg/kg): 60%; Emetic episodes (Mustela putorius furo [2]; 1 mg/kg): 2.3; Emetic episodes (Mustela putorius furo [13]; 0.3 mg/kg): 4.7; Protection (Mustela putorius furo [5]; 1 mg/kg): 68%; Emetic episodes (Canis familiaris [8]; 0.3 mg/kg): 4.5 |
| CCN(CC)CCNC(=O)c1cc(Cl)c(N)cc1OC1CCCCC1=O (stereo not drawn) | < 6.00 | > 40 |  | > 3 | 100 |  | > 40 | 88 | 1.5 | 0 | 100 | 0 | Protection (Mustela putorius furo [12]): 62%; Emetic episodes (Mustela putorius furo [13]): 2.7 |
| CCN(CC)CCNC(=O)c1cc(Cl)c(N)cc1OC1CCCC[C@H]1OC (stereo partly drawn) | < 6.00 | > 40 | 1.7 | > 3 | 100 | 49 | > 40 | 70 | 3.5 | 0 | 82 | 1.3 | Protection (Mustela putorius furo [12]): 77%; Emetic episodes (Mustela putorius furo [13]): 3.7 |
| CCCC(=O)COc1cc(N)c(Cl)cc1C(=O)NCCN(CC)CC | < 6.00 | > 40 | 0.7 | > 3 |  | 90 | > 40 | 84 | 2 |  |  |  |  |
| CCC(Oc1cc(N)c(Cl)cc1C(=O)NCCN(CC)CC)C(C)=O (stereo not drawn) | < 6.00 | > 40 | 2.3 | > 3 | 96 | 68 | > 40 |  | 3 | 0.5 |  |  |  |
| CCN(CC)CCNC(=O)c1cc(Cl)c(N)cc1OC(C)C(C)O (stereo in doubt; 8g,h) | < 6.00 |  |  |  |  |  |  |  |  |  |  |  | Protection (Mustela putorius furo [9]; 3 mg/kg): 80%; Emetic episodes (Mustela putorius furo [11]; 3 mg/kg): 1.3; Protection (Canis familiaris [7]; 0.3 mg/kg): 96%; Emetic episodes (Mustela putorius furo [2]; 1 mg/kg): 1.7; Protection (Mustela putorius furo [5]; 1 mg/kg): 75%; Emetic episodes (Canis familiaris [8]; 0.3 mg/kg): 0.5 |
| CCN(CC)CCNC(=O)c1cc(Cl)c(N)cc1OC1CCCC[C@H]1O (stereo partly drawn) | < 6.00 | > 40 |  |  | 100 |  | > 40 | 64 | 4.5 | 0 | 64 | 2.7 |  |
| CCC(=O)COc1cc(N)c(Cl)cc1C(=O)NCCN(CC)CC | < 6.00 | > 40 |  | > 3 | 100 |  | > 40 |  | 3 | 0 | 90 | 0.7 | Protection (Mustela putorius furo [12]): 0%; Emetic episodes (Mustela putorius furo [13]): 7.3 |
| CCN(CC)CCNC(=O)c1cc(Cl)c(N)cc1OCC(C)O (stereo not drawn) | < 6.00 | > 40 | 4.5 | > 3 | 100 | 36 | > 40 | 68 | 3 | 0 | 86 | 1 |  |
